The assay addresses Kelch-like ECH-associated protein 1 (Homo sapiens) (UniProt Q14145). Nature of the assay: Keap1 Kelch binding to Nrf2 peptide inhibition, confirmation, orthogonal assay for Keap1-Nrf2 interaction inhibitor project, biophysical, competitive SPR, dry powder (AID 651876). As to conditions: stronger effect = higher value. In short, it runs like this:
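Material: Keap1 Kelch domain, biochemical; amount: 40 nM Kelch domain; probe or stimulus: biotinylated 16mer Nrf2 peptide captured on streptavidin CM5 surface; compound: two single doses per compound, 5 µM and 50 µM; timing: Kelch–compound preincubation at room temperature, SPR injection at 25 °C; technique: Double-referenced SPR association slopes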

The results in this text go back to PubChem BioAssay AID651876 (Broad Institute, 2012).

“And” between values parts separate entries of the source, which are not always exact repeats. Identical values can stand only once. The source made the active and inactive calls.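 How the source made its calls: active means inhibition above 20% at 50 µM; inactive means the rest.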

Kelch-like ECH-associated protein 1 (Homo sapiens), sequence (Q14145 whole entry, looked up, the tested form may be a part): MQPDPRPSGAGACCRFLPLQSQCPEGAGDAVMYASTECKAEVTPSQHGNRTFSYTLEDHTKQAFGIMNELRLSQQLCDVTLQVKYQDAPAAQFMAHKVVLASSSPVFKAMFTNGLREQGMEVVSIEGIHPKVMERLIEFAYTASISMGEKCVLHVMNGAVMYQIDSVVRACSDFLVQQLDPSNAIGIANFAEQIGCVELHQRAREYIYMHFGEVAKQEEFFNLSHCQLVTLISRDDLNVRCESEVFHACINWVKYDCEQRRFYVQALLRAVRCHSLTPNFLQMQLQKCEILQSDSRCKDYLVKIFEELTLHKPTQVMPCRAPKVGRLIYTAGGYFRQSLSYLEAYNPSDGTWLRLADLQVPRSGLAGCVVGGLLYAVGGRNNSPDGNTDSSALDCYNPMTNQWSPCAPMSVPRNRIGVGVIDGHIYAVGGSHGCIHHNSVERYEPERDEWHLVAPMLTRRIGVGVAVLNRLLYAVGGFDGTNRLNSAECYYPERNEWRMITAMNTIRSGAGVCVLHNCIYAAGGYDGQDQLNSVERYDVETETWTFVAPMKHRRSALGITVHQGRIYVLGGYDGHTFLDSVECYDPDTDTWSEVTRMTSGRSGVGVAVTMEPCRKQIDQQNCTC

The inhibition is the relative decrease from the control value, in per cent. Turning to `O=C(O)C1CCCCC1C(=O)N1CCc2ccccc2C1CN1C(=O)c2ccccc2S1(=O)=O` (centres undefined), the inhibition was 68.1% (at 50 µM) and 18.5% (inhibition, at 5 µM).
On the same counts, the results for `O=C(O)c1ccccc1C(=O)N1CCc2ccccc2C1CN1C(=O)c2ccccc2C1=O` (centres undefined) are 9.9% (inactive) and 1.9%.
The matching figures for `Cc1ccc(S(=O)(=O)NNc2nc(C(C(=O)OC(C)C)C(=O)C(F)(F)F)nc3ccccc23)cc1` (centres undefined): 28.3% and 4.9%.
In the case of `O=S(=O)(Nc1nc(NCC2CCCCC2)nc2ccccc12)c1ccccc1`, the inhibition is, setting by setting: (at 50 µM) 7% (inactive); (inhibition, at 5 µM) -1.7%.
The matching figures for `CCOC(=O)Cc1nc(NS(=O)(=O)c2c(C)cc(C)cc2C)c2ccccc2n1`: 4.3% (inactive) and 5.5%.
On the same counts, the results for `O=C1c2ccccc2C(=O)N1CC1c2ccccc2CCN1C(=O)Cc1ccccc1` (centres undefined) are 3.5% (inactive) and 3.1%.
On the same counts, the results for `COC(=O)CNc1nc(NS(=O)(=O)c2c(C)cc(C)cc2C)c2ccccc2n1` are 8.5% (inactive) and 1.1%.
On to `O=C1c2ccccc2C(=O)N1C[C@@H]1c2ccccc2CCN1C(=O)C1CCCCC1`, for which the inhibition runs as follows: (at 50 µM) 2.1% (inactive); (inhibition, at 5 µM) -0.3%.
On the same counts, the results for `O=C(O)C1CCCCC1C(=O)NCC1c2ccccc2CCN1C(=O)Cc1ccccc1` (centres undefined) are -4% (inactive) and 3.3%.
For the molecule `COc1ccccc1CCNC(=O)[C@@H]1c2ccccc2CCN1C(=O)C1CCCCC1C(=O)O` (some centres undefined), the inhibition by setting is: (at 50 µM) -4.2% (inactive) and -2.2% (inactive); (inhibition, at 5 µM) -12.8% and -7.2%.
Take `O=C(O)[C@@H]1CCCN1C(=O)N1CCc2ccccc2[C@H]1CN1C(=O)c2ccccc2C1=O`: the inhibition is 30.3% (at 50 µM) and 1.7% (inhibition, at 5 µM).
On the same counts, the results for `O=C(Oc1cc(CN2C(=O)c3ccccc3C2=O)c2ccccc2[n+]1[O-])c1cccc(Cl)c1` are 7.85% (inactive) and -2.91%.
